Screening results: PubChem, Johns Hopkins Ion Channel Center
KCNQ1 act: human KCNQ1 channel potentiation or activation; CHO-K1 KCNQ1, thallium flux FluxOR fluorescence; active compounds read high; B-score at 10 µM; hit rate 0.35% among 310,000;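 active = fluorescence ratio B-score, a plate-corrected score, at least three library SD, with initial intensity B-score within 5 SD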
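assay system = CHO-K1 cells stably expressing KCNQ1 | medium = assay buffer, equal DMSO in all wells | timing = 37 °C overnight plating, 90-min dark dye load, 20-min compound pretreatment | measured by = kinetic FluxOR thallium fluorescence, 10-s 1-Hz baseline, 110-s post-stimulus read | measure = fluorescence change relative to baseline, converted to B score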
KCNK9 inh: inhibitors of human KCNK9 two-pore domain potassium channel; HEK293 KCNK9, FluxOR thallium flux fluorescence; active compounds read low; B-score at 10 µM; hit rate 1.2% among 310,000;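 active = ratio B-score over 3 SD below the library mean, with starting fluorescence within 5 SD of its mean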;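 note: negative B-score means less thallium flux so channel inhibition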
hERG protect: compounds protecting human hERG from proarrhythmic drug block; CHO-hERG, FluxOR thallium flux, dofetilide IC70 present; activation (rescue from dofetilide block), less the hit threshold, % at 10 µM; hit rate 0.51% among 310,000; AID 1511;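 active = activation above the mean of controls blocked by dofetilide plus 5 SD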;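 note: thallium influx through hERG after potassium depolarization seen as dye fluorescence rise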
KCNK3 block: human KCNK3 channel inhibition, primary screen | hit rate 0.84% among 340,000 | CHO-KCNK3 thallium flux, FluxOR fluorescence; active compounds read low | B-score at 10 µM;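 active = B-score under library mean minus 4 SD, starting fluorescence ratio at most library mean plus 5 SD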;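 note: more negative B-score means stronger inhibition of thallium flux through KCNK3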
KCNQ1 block: blocks the human KCNQ1 potassium channel; CHO-K1 KCNQ1, FluxOR thallium flux fluorescence; active compounds read high; B-score at 10 µM; AID 2642; hit rate 1.3% among 310,000;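 active = compounds whose thallium flux B-score, printed positive for inhibition, exceeds three library SD while starting fluorescence stays within three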;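 note: channel opened by potassium depolarization with thallium stimulus after 20 min compound exposure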
* marks the source's active call; other numbers are inactive results; i = inactive; . = no result given. In the library only some 3.1% were active in any assay of this set; here they are far more common.

SMILES | KCNQ1 act | KCNK9 inh | hERG protect | KCNK3 block | KCNQ1 block
Cc1ccc(S(=O)(=O)N(Cc2ccc(F)cc2)Cc2ccco2)cc1 | i | i | -5.6 | i | 6*
O=C(O)C(C1CCCCC1)C1(O)CCCC1 (stereo unspecified) | . | . | . | i | .
CCOc1cccc2sc(N(CCN(C)C)C(=O)c3cc4ccccc4cc3OC)nc12 | i | i | -10.9 | i | 9*
CN(C)C1=NC[C@H](Cc2ccccc2)N1CC1CCCC1 | . | . | . | i | .
Cc1ccc2c(c1)N(S(=O)(=O)c1ccc(F)cc1)C(C(C)(C)C)CO2 (stereo unspecified) | i | i | -10.9 | i | 7*
CCCCNC(=NCc1cccc(C(F)(F)F)c1)Nc1ccccc1 | i | i | -4.8 | i | i
O=C(Nc1cccc(NC(=O)c2ccccc2[N+](=O)[O-])n1)c1ccccc1[N+](=O)[O-] | i | i | -12.1 | -9.54* | i
O=[N+]([O-])c1cc(-c2cccnc2)n[nH]1 | . | . | . | i | .
Oc1ccccc1CC=NC1CCCCC1 | . | . | . | i | .
O=C(c1ccc2c(c1)OCO2)C1CCCN(Cc2cc(F)ccc2-n2cccn2)C1 (stereo unspecified) | i | i | -15.9 | i | i
Cc1onc(-c2ccccc2)c1C(=O)NNC(=S)NC(=O)c1ccc(Br)cc1 | 34* | i | -16.1 | i | i
CCOC(=O)c1nc(N2CCN(C(=O)OCC)CC2)c2c3c(sc2n1)CCCC3 | i | i | -19.0 | i | i
O=C(Nc1ccc(Nc2ccccc2)cc1)c1ccc(Br)o1 | i | -7.72* | -18.1 | i | i
COc1ccc(C(=O)CC(=O)C(=O)Nc2ccc(C)cc2Cl)cc1 | i | i | 55.8* | i | i
Cc1ccc(S(=O)(=O)NCc2ccc(C(=O)N3CCN(Cc4ccccc4)CC3)cc2)cc1 | i | i | -3.6 | -9.26* | i
CCc1nc2oc3ccccc3c(=O)c2cc1C(=O)OC | i | i | -4.1 | i | i
COc1ccc(C(c2nnnn2C(C)(C)C)N2CCN(c3nc4ccccc4s3)CC2)cc1 (stereo unspecified) | i | -7.11* | -10.2 | i | i
CC(C)CCN1C(=O)c2ccc(C(=O)Nc3ccc(Br)cc3C(=O)O)cc2C1=O | i | i | -2.0 | i | 6*
Cc1cccc(NC(=S)NCCC(c2ccccc2)c2ccccc2)c1 | i | i | -17.8 | i | i
CCCCN(CCCC)C(=S)NC(=O)c1ccccc1Cl | 57* | i | 64.6* | i | i
Cc1c(Cl)cccc1NC(=S)NCCc1ccc(C(F)(F)F)cc1 | i | i | -9.6 | i | 7*
Cc1nc2ccccc2c(=O)n1/N=C/c1ccccc1OC(F)F | i | i | -8.1 | i | i
CC(C)(C)C(=O)NN=C1CCC(c2ccccc2)CC1 (stereo unspecified) | i | i | -9.7 | i | i
COc1cc(C(C)=O)ccc1OCC(=O)Nc1ccc2nc(C)sc2c1 | . | . | . | i | .
O=C1CCC(=O)N1OCCOc1ccc(Cl)c2ccccc12 | i | i | -14.4 | i | 6*
SMILES | KCNQ1 act | KCNK9 inh | hERG protect | KCNK3 block | KCNQ1 block
COc1cccc(C2=NN(C(=O)c3ccc(C)o3)C(O)(C(F)(F)F)C2)c1 (stereo unspecified) | i | i | -15.7 | i | i
C=CCn1c(=O)c(C(=O)NCc2ccc(Cl)cc2)c(O)c2ccccc21 | i | i | -9.3 | i | 7*
Cc1cccc(NCc2ccccc2OCc2ccccc2F)c1 | i | -7.46* | -12.9 | i | 9*
COc1cccc(N2CCN(CC(=O)NC(=O)NCc3ccco3)CC2)c1 | i | i | 10.0* | i | i
NC(=O)c1cccnc1Nc1cccc([N+](=O)[O-])c1 | i | i | 9.4* | i | i
COC(=O)N1C(=O)[C@@](Cc2ccccc2)(c2ccccc2)N1C(=O)OC | i | i | 5.4* | i | i
COc1cccc(Oc2ccc(C(F)(F)F)cc2NC(=O)c2cccc(F)c2)c1 | i | i | -11.9 | i | i
Cc1ccc(S(=O)(=O)NCc2ccc(C(=O)NCCCN3CCC(Cc4ccccc4)CC3)cc2)cc1 | i | i | -21.5 | i | 6*
O=C(/C=C/c1cn(-c2ccccc2)nc1-c1cccc(Cl)c1)N1CCN(c2ccccn2)CC1 | i | i | -23.4 | i | 7*
COc1cc(CN2CCN(CC#Cc3ccccc3)CC2CCO)cc(OC)c1 (stereo unspecified) | i | i | -8.6 | i | i
O=C1NC(=O)/C(=C/c2ccc(-c3cccc([N+](=O)[O-])c3)o2)S1 | i | i | -6.1 | i | 12*
O=C(OCC(=O)N1CCCc2ccccc21)c1ccc(F)c(S(=O)(=O)N2CCOCC2)c1 | i | i | -16.9 | i | i
O=C(N/N=C/c1ccc(OC(F)F)cc1)C1=COCCO1 | i | i | 16.4* | i | i
CCCn1c(=O)c(C(=O)NCCc2ccccc2)c(O)c2ccccc21 | i | i | -3.1 | i | 10*
Cc1ccccc1NC(=O)C(=O)NNC(=O)COc1ccc2ccccc2c1 | 49* | i | 28.7* | i | i
O=C(C1CCOCC1)N1CCC(CO)(CCc2ccccc2)CC1 | i | i | 0.3 | i | i
CCOC(=O)c1sc(=NC(=O)c2cccc(C)c2)n(C)c1C | i | i | 5.7* | i | i
CCn1c(SCC(=O)OCC(=O)N2c3ccccc3NC(=O)C2(C)C)nnc1-c1ccco1 | i | i | 7.0* | i | i
O=C(CNC(=O)c1cccc(F)c1)N/N=C/c1cc(Br)ccc1OCc1ccccc1 | i | i | -3.3 | i | i
Cn1cc(CNC(=O)c2cc(COc3ccc4c(c3)CCCC4)on2)cn1 | i | i | -11.6 | i | i
COc1ccccc1C(CC(=O)Nc1ccc(Cl)cc1)c1ccc(OC(C)C)cc1 (stereo unspecified) | i | i | -5.8 | i | i
COc1ccc(N2C(=O)c3ccccc3C2O)cc1 (stereo unspecified) | i | i | -3.6 | i | i
Cc1ccc(C(C)NC(=O)c2cccs2)cc1C (stereo unspecified) | i | i | 5.2* | i | i
Cc1cc(C(=O)Nc2cc(C)n(Cc3ccc(Cl)cc3)n2)no1 | i | i | -6.0 | i | i
CCN(CC)C1CCN(C(=O)c2cc(COc3ccc(-n4cncn4)cc3)on2)C1 (stereo unspecified) | i | i | -5.0 | i | i
